Screens from PubChem BioAssay.
Only some compounds are listed: those with a hit (about 1.9% of all), similar ones and a draw of the others.
NS3 helicase inh: inhibitors of HCV NS3 helicase, primary screen, biochemical, Cy5 molecular beacon fluorescence; Hepatitis C virus NS3 helicase; actives 0.56% (n = 290,000); NS3 helicase DNA unwinding; inhibition, % at 10.9 µM;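 active = inhibition above the mean of all tested compounds plus 3 SD, set per campaign, cut at about 35% in these data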
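System: HCV NS3 helicase fragment; control set: DMSO and thioflavine S; technique: Cy5 fluorescence at 0 and 60 min, beacon hairpin quenching; reagent: beacon DNA duplex substrate plus ATP; replicates: singlicate; schedule: 1 h reaction at 25 °C, ATP-initiated; medium: MOPS buffer pH 6.5 with MgCl2, DTT, Tween20, BSA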
core dimer inh: inhibitors of HCV core protein dimerization, primary screen, biochemical, TR-FRET, high-throughput. TR-FRET GST/Flag-core106 dimerization, 1536-well. inhibition, % at 5 µM. actives 0.33% (n = 300,000);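 active = inhibition above the mean of all tested compounds plus 3 SD, set per screening campaign, cut at about 45% in these data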
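Test system: GST/Flag-tagged HCV core106 proteins; Medium: KF-containing HEPES buffer, pH 7.45, DTT, CHAPS, BSA; Times: compound-protein-antibody incubation 4 h at 22.5 °C; Detection: TR-FRET 671 and 617 nm emission; Benchmarks: wells lacking GST-core106 and wells with excess unlabelled core106.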
DNA FID counter: compounds displacing fluorescent DNA intercalator, primary screen, artefact control for HCV NS3 helicase inhibitor project, biochemical, FID fluorescence | DNA fluorescent intercalator displacement | inhibition, % at 7.9 µM | actives 0.17% (n = 290,000) | AID 1845, 2009; in the data active = inhibition above about 37%;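 note: higher means more ethidium bromide displaced from hairpin DNA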
pCIP destab: p/CIP-EGFP fusion destabilizers, primary screen, fluorescence, F442A cells | Q05BA5 | 16 h | decrease of EGFP signal, % at 10 µM | actives 0.01% (n = 290,000) | AID 1984, 2009;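 active = EGFP signal decrease of at least 30% at 10 µM or well 3 SD below plate mean, unless failing retest; inactive = the rest, including hits failing retest or dose response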
GPR7 antag: GPR7 receptor antagonists, primary screen, cell-based, fluorescence, single concentration; GPR7-expressing cells, fluorescence antagonist assay; actives 1.1% (n = 290,000); inhibition, % at 4.4 µM; in the data active = inhibition above about 16%, passing the limit was not always enough;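 note: cells stimulated with the agonist NPW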
Target sequence (P48145 whole entry, looked up): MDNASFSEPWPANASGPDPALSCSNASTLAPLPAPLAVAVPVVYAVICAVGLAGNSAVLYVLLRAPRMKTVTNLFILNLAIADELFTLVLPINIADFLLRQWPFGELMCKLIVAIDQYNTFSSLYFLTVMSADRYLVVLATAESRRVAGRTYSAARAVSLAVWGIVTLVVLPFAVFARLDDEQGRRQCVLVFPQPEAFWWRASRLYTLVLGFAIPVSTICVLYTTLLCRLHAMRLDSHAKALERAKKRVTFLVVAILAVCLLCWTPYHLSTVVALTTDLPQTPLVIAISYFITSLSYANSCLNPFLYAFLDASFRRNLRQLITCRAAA
GPR7 antag conf: GPR7 receptor antagonists, confirmation, cell-based, fluorescence, single concentration. actives 52% (n = 2,400). AID 1952, 2009. GPR7-expressing cells, calcium fluorescence antagonist mode. shares compounds with GPR7 antag. inhibition, % at 4.4 µM; in the data active = inhibition above about 24%;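 note: stimulated with the GPR7 agonist NPW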
MCHR1 antag: MCHR1 antagonists in cells, counter-screen for GPR7 antagonist project, cell-based, fluorescence, human | shares compounds with GPR7 antag | MCHR1-expressing cells, fluorescence antagonist assay | inhibition, % at 4.4 µM | actives 62% (n = 2,400) | AID 2148, 2009; in the data active = inhibition above about 22%
Of the large screens only hits and unclear results are named; the others gave an inactive call (follow-up assays come after a bar, where shown).

O=C(c1ccc(NS(=O)(=O)c2cccs2)cc1)N1CCCCC1	GPR7 antag 21 | GPR7 antag conf inactive | MCHR1 antag inactive
Clc1ccc(C(c2nnnn2CCc2ccccc2)N2CCSCC2)cc1 (configuration not stated)	GPR7 antag 28 | GPR7 antag conf 31 | MCHR1 antag 41
O=C(Nc1ccnn1C1CCN(Cc2cc3ccccc3[nH]2)CC1)C1CCOC1 (configuration not stated)	GPR7 antag 82 | GPR7 antag conf 53 | MCHR1 antag 74
Cc1ccc(C)c(S(=O)(=O)N2CCN(C(=O)c3cc(S(=O)(=O)NCc4ccccc4)ccc3C)CC2)c1	GPR7 antag 43.7 | GPR7 antag conf 25.8 | MCHR1 antag 34.4
O=[N+]([O-])c1ccc(N2CCN(c3ccc(F)cc3)CC2)nc1	GPR7 antag 47 | GPR7 antag conf 45 | MCHR1 antag 56
COc1cc2c(cc1NC(=O)CN1C(=O)NC3(CCc4ccccc43)C1=O)oc1ccccc12 (configuration not stated)	GPR7 antag 33 | GPR7 antag conf 59 | MCHR1 antag 57
O=C1NC(=S)S/C1=C\c1coc2ccccc2c1=O	GPR7 antag 27 | GPR7 antag conf inactive | MCHR1 antag inactive
O=C(Nc1ccc2snnc2c1)Nc1cccc2ccccc12	GPR7 antag 36 | GPR7 antag conf 40 | MCHR1 antag 77
OCCNc1nc(Cl)nc(NCc2ccco2)n1	none
Cc1ccc(CNS(=O)(=O)c2ccc(C)s2)cc1	GPR7 antag 28 | GPR7 antag conf inactive | MCHR1 antag inactive
CC(CCc1ccccc1)NC(=O)COC(=O)c1ccc(S(C)(=O)=O)c([N+](=O)[O-])c1 (configuration not stated)	GPR7 antag 52 | GPR7 antag conf 92 | MCHR1 antag 48
CC(C)Cc1ccc(C(C)C(=O)OCC(=O)c2c[nH]c3ccccc23)cc1 (configuration not stated)	GPR7 antag 34 | GPR7 antag conf 67 | MCHR1 antag 78
O=C(CNS(=O)(=O)c1ccccc1)OCC(=O)c1ccc(Br)cc1	none
Brc1cccc(OCCCNC2CCCC2)c1	none
CCOc1ccccc1N1CCN(C(=O)/C=C/c2cccc([N+](=O)[O-])c2)CC1	GPR7 antag 21.3 | GPR7 antag conf 32.3 | MCHR1 antag 41.2
Cc1ccn(CCC(=O)Nc2ccc(-c3ccno3)cc2)n1	none
COc1ccc(C2(c3ccc(OC)cc3)NC(=O)N(CC(=O)Nc3cc(C)ccc3OC)C2=O)cc1	none
Cn1cccc1C(=O)NC(=O)COC(=O)CNC(=O)c1ccc(Cl)cc1Cl	none
COc1ccc(-n2c(N)c(C(=O)Nc3c(C)n(C)n(-c4ccccc4)c3=O)c3nc4ccccc4nc32)cc1	none
Cc1cc(C)cc(OCCNC(=O)CCc2ccccc2)c1	none
COc1cccc(C(c2nnnn2Cc2ccco2)N2CCN(c3cccc(C)c3C)CC2)c1OC (configuration not stated)	GPR7 antag 23 | GPR7 antag conf inactive | MCHR1 antag 60
CC(C)(O)C(=O)NN(C(=O)c1ccccc1)c1ccc2ccccc2c1	none
COc1ccc(C(=O)NC2CCCc3c2cnn3-c2cc(F)cc(F)c2)c(OC)c1OC (configuration not stated)	none
CC(Oc1ccc(NC(=O)c2ccco2)cc1)C(=O)N1c2ccccc2CC1C (configuration not stated)	GPR7 antag 35 | GPR7 antag conf inactive | MCHR1 antag inactive
CCOC(=O)c1c(-c2cccc(C)c2)csc1NC(=O)C1CC=CCC1C(=O)O (configuration not stated)	none
